Converted amounts (≈) assume the structure as drawn.
Legend:
NCI-H292 = experiment: Cytotoxicity against human NCI-H292 cells after 72 hrs by MTT assay; assay type: functional, cell-based; details: NCI-H292, 72 h
Procedure, shortened: (§1)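 Tumour cells plated at 10⁵ cells/mL (adherent) or 3 × 10⁵ cells/mL (leukaemias) in medium with fetal bovine serum, 2 mM glutamine, penicillin/streptomycin, 37 °C, 5% CO₂. Compounds ([…], 0.1% DMSO) added for 72 h; MTT (5 mg/mL stock) added at 69 h, formazan dissolved in DMSO after 3 h, read at 595 nm. IC50 with 95% CI from nonlinear regression, two experiments.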

[1] = Cytotoxicity against LPS-stimulated Balb/c mouse peritoneal macrophages assessed as cell viability at 6.2 ug/ml after 24 hrs by MTT assay relative to control; assay type: cell-based, Peritoneal macrophage cell; details: read-out: Activity
Procedure, shortened: (§2)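 Adherent thioglycollate-elicited Balb/c peritoneal macrophages exposed 24 h to compound (3.1–25.0 µg/mL) and/or LPS (1 µg/mL), then MTT (5 mg/mL stock) added for 4 h; formazan dissolved in DMSO, absorbance 550 nm. Cell death % = (1 − A_test/A_control) × 100. Quadruplicate wells, three independent experiments; mean ± SD.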

[2] = Cytotoxicity against LPS-stimulated Balb/c mouse peritoneal macrophages assessed as cell viability after 24 hrs by MTT assay; assay type: cell-based; details: peritoneal macrophage cell; procedure, shortened: as §2
MCF7 = experiment: Cytotoxicity against human MCF7 cells after 72 hrs by MTT assay; assay type: functional, cell-based; details: MCF7, 72 h
[3] = Cytotoxicity against LPS-stimulated Balb/c mouse peritoneal macrophages assessed as cell viability at 3.1 ug/ml after 24 hrs by MTT assay relative to control; assay type: cell-based, Peritoneal macrophage cell; details: read-out: Activity; procedure, shortened: as §2
[4] = Cytotoxicity against LPS-stimulated Balb/c mouse peritoneal macrophages assessed as cell viability at 25 ug/ml after 24 hrs by MTT assay relative to control; assay type: cell-based, Peritoneal macrophage cell; details: read-out: Activity; procedure, shortened: as §2
HT-29 = experiment: Cytotoxicity against human HT-29 cells after 72 hrs by MTT assay; assay type: functional, cell-based; details: HT-29, 72 h; procedure, shortened: as §1
[5] = Cytotoxicity against LPS-stimulated Balb/c mouse peritoneal macrophages assessed as cell viability at 12.5 ug/ml after 24 hrs by MTT assay relative to control; assay type: cell-based, Peritoneal macrophage cell; details: read-out: Activity; procedure, shortened: as §2
K562 = experiment: Cytotoxicity against human K562 cells after 72 hrs by MTT assay; assay type: functional, cell-based; details: K562, 72 h; procedure, shortened: as §1
HL-60 = experiment: Cytotoxicity against human HL60 cells after 72 hrs by MTT assay; assay type: functional, cell-based; details: HL-60, 72 h; procedure, shortened: as §1
[6] = Antiinflammatory activity in Balb/c mouse peritoneal macrophages assessed as reduction in LPS-induced nitric oxide production at 3.1 ug/ml after 24 hrs by Griess method relative to control; assay type: functional, Peritoneal macrophage cell
Procedure, shortened: (§3)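 Thioglycollate-elicited (2.5 mL 3%, i.p., 72 h) peritoneal cells from Balb/c mice, viability checked by trypan blue, cultured at 5 × 10⁶ cells/mL in RPMI-1640 + 10% FBS; non-adherent cells removed after 2 h at 37 °C, 5% CO₂. Adherent macrophages treated with compound plus LPS (1 µg/mL) 24 h; supernatant collected. Mean ± SD of three independent experiments; ANOVA with Newman-Keuls versus medium-only cells.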

[7] = Antiinflammatory activity in Balb/c mouse peritoneal macrophages assessed as reduction in LPS-induced TNF-alpha production at 3.1 ug/ml after 24 hrs by ELISA relative to control; assay type: functional, Peritoneal macrophage cell; procedure, shortened: as §3

SMILES | IC50 (NCI-H292) | viability at 24 h, 6.2 ug/ml [1] | Activity [2] | IC50 (MCF7) | viability at 24 h, 3.1 ug/ml [3] | viability at 24 h, 25 ug/ml [4] | IC50 (HT-29) | viability at 24 h, 12.5 ug/ml [5] | IC50 (K562) | IC50 (HL-60) | Activity [6] | Activity [7]
C=CCCC1CC=CC(=O)O1 (configuration not stated) | > 100 mg/L | 45.4% | Dose-dependent effect | > 100 mg/L | 57% | 2.5% | > 100 mg/L | 19.7% | – | – | – | –
COc1cccc2c1C(=O)c1c(O)c3c(c(O)c1C2=O)C[C@@](O)(C(=O)CO)C[C@@H]3O[C@H]1C[C@H](N)[C@H](O)[C@H](C)O1 [DOXORUBICIN] | 0.02 mg/L (≈ 0.0368 µM) | – | – | – | – | – | – | – | 0.26 mg/L (≈ 0.478 µM) | – | – | –
O=C1C=CCC(c2ccccc2)O1 (configuration not stated) | 9.1 mg/L (≈ 52.2 µM) | 30.9% | Dose-dependent effect | 22.9 mg/L (≈ 131 µM) | 34.5% | 7.4% | 10.9 mg/L (≈ 62.6 µM) | 1% | 8.9 mg/L (≈ 51.1 µM) | 13.2 mg/L (≈ 75.8 µM) | – | –
O=C1C=CCC(COc2ccccc2)O1 (configuration not stated) | 0.8 mg/L (≈ 3.92 µM) | 47.3% | Dose-dependent effect | 22.5 mg/L (≈ 110 µM) | 93% | 0% | 4.4 mg/L (≈ 21.5 µM) | 0% | 2.9 mg/L (≈ 14.2 µM) | 5.4 mg/L (≈ 26.4 µM) | 5.2 µM | 112.4 pg/mL
C=CCOCC1CC=CC(=O)O1 (configuration not stated) | 16.6 mg/L (≈ 98.7 µM) | 77.2% | Dose-dependent effect | 44.6 mg/L (≈ 265 µM) | 100% | 7.7% | 18.4 mg/L (≈ 109 µM) | 51.1% | 50 mg/L (≈ 297 µM) | 25.5 mg/L (≈ 152 µM) | 2.7 µM | 210 pg/mL
CCCCC[C@@H]1CC=CC(=O)O1 | 11.3 mg/L (≈ 67.2 µM) | – | – | 60 mg/L (≈ 357 µM) | – | – | 22.6 mg/L (≈ 134 µM) | – | 20.2 mg/L (≈ 120 µM) | 16 mg/L (≈ 95.1 µM) | – | –
CCC1CC=CC(=O)O1 (configuration not stated) | > 100 mg/L | – | – | > 100 mg/L | – | – | > 100 mg/L | – | – | – | – | –
